ChEMBL document CHEMBL1145431, “Improved anti-osteoporosis potency and reduced endometrial membrane hyperplasia during hormone replacement therapy with estrogen-RGD peptide conjugates” (2007)
Where a SMILES comes first, the peptide text is derived from it. The star is where a group is joined. Succinyl(O17-estradiol) = C[C@]12CC[C@@H]3c4ccc(O)cc4CC[C@H]3[C@@H]1CC[C@@H]2OC(=O)CCC(=O)*

How the values were obtained:
Mus musculus [1] = test: Effect on mineral content in ovariectomized mouse at 0.1103 mmol/kg, ip once daily for 4 weeks; type: functional
Method in brief: (§1)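 Female Kuiming mice (7 weeks, 30.7 ± 3.1 g) ovariectomized, sham group abdominorotomy. From day 5, i.p. once daily for 4 weeks at 110.3 × 10-3 mmol/kg in 0.5% CMC. Left femur cleaned, length measured, defatted in chloroform-methanol (2:1, 2 × 3 h), dried 120 °C 6 h for dry weight, ashed 800 °C 8 h. Mineral content = ash/dry weight. Ash dissolved in 6 N HCl and diluted. Ca by o-methylphenolphthalein complexone, P by molybdenum blue. Lungs and livers weighed directly.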

Mus musculus [2] = test: Increase in body weight in ovariectomized mouse at 0.1103 mmol/kg, ip once daily for 4 weeks; type: functional
Method in brief: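 Female Kuiming mice (30.7 ± 3.1 g) underwent abdominal OVX; the sham group had abdominorotomy only. From day 5 after surgery, i.p. dosing once daily for 4 weeks at 110.3 × 10-3 mmol/kg in aqueous 0.5% CMC. Body weight was recorded on the day of the last administration.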

Mus musculus [3] = test: Effect on uterus weight in mouse at 0.1103 mmol/kg, po; type: functional
Mus musculus [4] = test: Effect on liver weight in mouse at 0.1103 mmol/kg, po; type: functional
Method in brief: (§2)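 Female Kuiming mice (7 weeks old, 30.7 ± 3.1 g) under abdominal OVX, sham group abdominorotomy only. From day 5 after surgery, dosed orally once daily for 4 weeks at 110.3 × 10-3 mmol/kg in 0.5% CMC (0.2 mL), vehicle group CMC alone. Blood drawn retro-orbitally, then left femur and organs removed under pentobarbital (40.0 mg/kg, i.p.).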

Mus musculus [5] = test: Effect on mineral content in mouse at 0.1103 mmol/kg, po; type: functional; method in brief: as §2
Mus musculus [6] = test: Effect on lenght of femur in mouse at 0.110 mmol/kg, po; type: functional; method in brief: as §2
Mus musculus [7] = test: Effect on femur ash weight in ovariectomized mouse at 0.1103 mmol/kg, ip once daily for 4 weeks; type: functional; method in brief: as §1
Mus musculus [8] = test: Effect on serum ALP lavel in ovariectomized mouse at 0.1103 mmol/kg, ip once daily for 4 weeks; type: functional
Method in brief: (§3)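 OVX Kuiming mice dosed i.p. daily for 4 weeks in 0.5% CMC. Blood taken retro-orbitally on the day after the last dose, stood 30 min, spun at 3000 g for 20 min, serum stored at -20 °C. Calcium by o-methylphenolphthalein complexone, phosphorus by molybdenum blue, ALP by activity with disodium phenylphosphate substrate.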

Mus musculus [9] = test: Effect on spleen weight in mouse at 0.1103 mmol/kg, po; type: functional; method in brief: as §2
Mus musculus [10] = test: Effect on dry weight of femurs in mouse at 0.1103 mmol/kg, po; type: functional, Femur; method in brief: as §2
Mus musculus [11] = test: Effect on serum calcium level in mouse at 0.1103 mmol/kg, po; type: functional
Method in brief: (§4)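 Oral OVX Kuiming mouse model, dosed daily for 4 weeks at 110.3 × 10-3 mmol/kg in 0.5% CMC. Retro-orbital blood stood 30 min at room temperature and was spun at 3000 g for 20 min. Serum kept at -20 °C. Calcium read by o-methylphenolphthalein complexone, phosphorus by molybdenum blue, ALP by activity on disodium phenylphosphate substrate.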

Mus musculus [12] = test: Effect on serum calcium level in ovariectomized mouse at 0.1103 mmol/kg, ip once daily for 4 weeks; type: functional; method in brief: as §3
Mus musculus [13] = test: Effect on dry weight of femurs in ovariectomized mouse at 0.1103 mmol/kg, ip once daily for 4 weeks; type: functional, Femur; method in brief: as §1
Mus musculus [14] = test: Effect on lung weight in mouse at 0.1103 mmol/kg, po; type: functional; method in brief: as §2
Mus musculus [15] = test: Effect on uterus weight in ovariectomized mouse at 0.1103 mmol/kg, ip once daily for 4 weeks; type: functional
Method in brief: (§5)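 Female Kuiming mice (7 weeks old, 30.7 ± 3.1 g), abdominal OVX under pentobarbital (40.0 mg/kg i.p.). From day 5 after surgery, i.p. injection once daily for 4 weeks, compound in aqueous 0.5% CMC prepared just before use. The day after the last dose, mice were anesthetized and killed, and lungs, livers, spleens and uteri were removed and weighed directly. n = 12, ANOVA, p < 0.05.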

Mus musculus [16] = test: Effect on femur ash weight in mouse at 0.1103 mmol/kg, po; type: functional; method in brief: as §2
Mus musculus [17] = test: Effect on calcium level in mouse at 0.1103 mmol/kg, po; type: functional; method in brief: as §2
Mus musculus [18] = test: Effect on lung weight in ovariectomized mouse at 0.1103 mmol/kg, ip once daily for 4 weeks; type: functional; method in brief: as §1
Mus musculus [19] = test: Effect on serum phosphorous Concentration in mouse at 0.110 mmol/kg, po; type: functional; method in brief: as §4
Mus musculus [20] = test: Effect on phosphorus level in mouse at 0.110 mmol/kg, po; type: functional; method in brief: as §2
Mus musculus [21] = test: Effect on serum phosphorus level in ovariectomized mouse at 0.1103 mmol/kg, ip once daily for 4 weeks; type: functional; method in brief: as §3
Mus musculus [22] = test: Effect on calcium level in ovariectomized mouse at 0.1103 mmol/kg, ip once daily for 4 weeks; type: functional; method in brief: as §1
Mus musculus [23] = test: Effect on liver weight in ovariectomized mouse at 0.110 mmol/kg, ip once daily for 4 weeks; type: functional; method in brief: as §1
Mus musculus [24] = test: Effect on spleen weight in ovariectomized mouse at 0.1103 mmol/kg, ip once daily for 4 weeks; type: functional; method in brief: as §5
Mus musculus [25] = test: Effect on serum ALP level in mouse at 0.1103 mmol/kg, po; type: functional; method in brief: as §4
Mus musculus [26] = test: Effect on phosphorus level in ovariectomized mouse at 0.1103 mmol/kg, ip once daily for 4 weeks; type: functional; method in brief: as §1
Mus musculus [27] = test: Effect on femur length in ovariectomized mouse at 0.1103 mmol/kg, ip once daily for 4 weeks; type: functional; method in brief: as §1

| SMILES | Ratio (Mus musculus [1]) | Activity (Mus musculus [2]) | Activity (Mus musculus [3]) | Activity (Mus musculus [4]) | Ratio (Mus musculus [5]) | Activity (Mus musculus [6]) | Activity (Mus musculus [7]) | Activity (Mus musculus [8]) | Activity (Mus musculus [9]) | Activity (Mus musculus [10]) | Activity (Mus musculus [11]) | Activity (Mus musculus [12]) | Activity (Mus musculus [13]) | Activity (Mus musculus [14]) | Activity (Mus musculus [15]) | Activity (Mus musculus [16]) | Activity (Mus musculus [17]) | Activity (Mus musculus [18]) | Activity (Mus musculus [19]) | Activity (Mus musculus [20]) | further results |
| --- | --- | --- | --- | --- | --- | --- | --- | --- | --- | --- | --- | --- | --- | --- | --- | --- | --- | --- | --- | --- | --- |
| CC(C)[C@H](NC(=O)[C@H](CC(=O)O)NC(=O)CNC(=O)[C@H](CCCNC(=N)N)NC(=O)CCC(=O)O[C@H]1CC[C@H]2[C@@H]3CCc4cc(O)ccc4[C@H]3CC[C@]12C)C(=O)O ({Succinyl(O17-estradiol)}-RGDV-OH) | 0.625 | 34.5 g | 50.7 mg | 1.34 g | 52.5% | 1.645 cm | 35.8 mg | 31.057 U/L | 133 mg | 68.2 mg | 2.03 mmol/L | 2.005 mmol/L | 62.6 mg | 167 mg | 69.4 mg | 33 mg | 52.003% | 167 mg | 1.61 mmol/L | 24.879% | Activity (Mus musculus [21]): 1.605 mmol/L; Activity (Mus musculus [22]): 53.078%; Activity (Mus musculus [23]): 1.353 g; Activity (Mus musculus [24]): 143 mg; Activity (Mus musculus [25]): 33.411 U/L; Activity (Mus musculus [26]): 24.867%; Activity (Mus musculus [27]): 1.655 cm |
| C[C@]12CC[C@@H]3c4ccc(O)cc4CC[C@H]3[C@@H]1CC[C@@H]2OC(=O)CCC(=O)N[C@@H](CCCNC(=N)N)C(=O)NCC(=O)N[C@@H](CC(=O)O)C(=O)N[C@@H](CO)C(=O)O ({Succinyl(O17-estradiol)}-RGDS-OH) | 0.52 | 35.4 g | 36.7 mg | 1.331 g | 51.5% | 1.654 cm | 34.4 mg | 32.771 U/L | 135 mg | 68.8 mg | 2.04 mmol/L | 2.002 mmol/L | 66.4 mg | 161 mg | 55.5 mg | 29.3 mg | 51.201% | 151 mg | 1.6 mmol/L | 24.885% | Activity (Mus musculus [21]): 1.602 mmol/L; Activity (Mus musculus [22]): 51.312%; Activity (Mus musculus [23]): 1.371 g; Activity (Mus musculus [24]): 130 mg; Activity (Mus musculus [25]): 35.4 U/L; Activity (Mus musculus [26]): 24.92%; Activity (Mus musculus [27]): 1.634 cm |
